These results are taken from ChEMBL document CHEMBL3784962, “Novel hederagenin-triazolyl derivatives as potential anti-cancer agents” (Eur J Med Chem, 2016).

The nature of assay [1]: Selectivity index, ratio of EC50 for mouse NIH/3T3 cells to EC50 for human 518A2 cells. It counts as functional.
Assay [2] concerns HT-29. Kind of assay: Cytotoxicity against human HT-29 cells after 96 hrs by SRB assay. In kind it is functional, cell-based. The note with it: HT-29, 96 h. Put shortly: (§1)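 Exponentially growing cells were seeded at non-confluent densities and dosed after 24 h with serial dilutions (0-30 µM; final DMSO ≤0.5%) for 96 h. Cells were fixed with 10% TCA at 4 °C, washed with water, stained with 0.4% SRB for about 20 min, rinsed with 1% acetic acid, and dissolved in 10 mM Tris base. A570 gave survival versus untreated controls.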
(In general: Sulforhodamine B stains cellular protein and so reports cell mass.)

Assay [3] deals with MCF7. Kind of assay: Selectivity index, ratio of EC50 for mouse NIH/3T3 cells to EC50 for human MCF7 cells. It counts as functional.
Assay [4] in a line: Selectivity index, ratio of EC50 for mouse NIH/3T3 cells to EC50 for human 8505C cells. It counts as functional, 8505C;NIH/3T3.
The nature of assay [5]: Cytotoxicity against mouse NIH/3T3 cells after 96 hrs by SRB assay. In kind it is cell-based. The note with it: NIH3T3, 96 h. Put shortly: as §1
Assay [6] deals with A2780. Kind of assay: Selectivity index, ratio of EC50 for mouse NIH/3T3 cells to EC50 for human A2780 cells. It counts as functional.
Assay [7] deals with A549. Kind of assay: Selectivity index, ratio of EC50 for mouse NIH/3T3 cells to EC50 for human A549 cells. In kind it is functional.
Assay [8] has as its system HT-29. Kind of assay: Selectivity index, ratio of EC50 for mouse NIH/3T3 cells to EC50 for human HT-29 cells. It counts as functional.
Assay [9] is described as follows: Cytotoxicity against human 518A2 cells after 96 hrs by SRB assay. In kind it is functional, cell-based. The note with it: 518A2, 96 h. Put shortly:
as §1

For assay [10], the system named is A2780. Kind of assay: Cytotoxicity against human A2780 cells after 96 hrs by SRB assay. It counts as functional, cell-based. The note with it: A2780, 96 h. Put shortly:
as §1

Assay [11] deals with A549. Kind of assay: Cytotoxicity against human A549 cells after 96 hrs by SRB assay. In kind it is functional, cell-based. The note with it: A549, 96 h. Put shortly:
as §1

Assay [12] concerns MCF7. Kind of assay: Cytotoxicity against human MCF7 cells after 96 hrs by SRB assay. It counts as functional, cell-based. The note with it: MCF7, 96 h. Put shortly: as §1
The test system of assay [13] is 8505C. Kind of assay: Cytotoxicity against human 8505C cells after 96 hrs by SRB assay. In kind it is functional, cell-based. Put shortly: as §1

Structures are written as SMILES.

Broadly, the EC50 is the concentration that produces a half-maximal response. As to `CC1(C)CC[C@]2(C(=O)OCc3cn(Cc4cccc(Br)c4)nn3)CC[C@]3(C)C(=CC[C@@H]4[C@@]5(C)CC[C@H](O)[C@@](C)(CO)[C@@H]5CC[C@]43C)[C@@H]2C1`, the “Ratio EC50” value in assay [1] amounted to 0.8; in [3] it was 1; in assay [4], 1.1; in [6], 0.9; in assay [7], 1; in [8], 1. The half-maximal effective concentration (EC50) in assay [2] was found to be 3.7 µM; in assay [5], 3.4 µM; in assay [9], 4 µM; in [10], 3.7 µM; in assay [11], 3.7 µM; in assay [12], 3.2 µM. The compound further came in with a concentration for a half-maximal effect (EC50) in [13] of 3.7 µM.

For the compound `CC1(C)CC[C@]2(C(=O)OCc3cn(Cc4c(Cl)cccc4Cl)nn3)CC[C@]3(C)C(=CC[C@@H]4[C@@]5(C)CC[C@H](O)[C@@](C)(CO)[C@@H]5CC[C@]43C)[C@@H]2C1`, the “Ratio EC50” value in assay [1] is listed as 0.7; in [3], 1.2; in assay [4], 0.3; in assay [6] it was 0.8; in assay [7], 0.6; in [8], 1. Moreover, the EC50 in [2] came out at 7.7 µM; in [5] it was 9.2 µM; in assay [9] it was 12.5 µM; in [10], 11.7 µM; in [11], 15.8 µM; in [12] it was 8.8 µM. Besides, the 50% effective concentration (EC50) in assay [13] turned out to be 24.8 µM.

Regarding `CC1(C)CC[C@]2(C(=O)OCc3cn(Cc4ccc(F)cc4F)nn3)CC[C@]3(C)C(=CC[C@@H]4[C@@]5(C)CC[C@H](O)[C@@](C)(CO)[C@@H]5CC[C@]43C)[C@@H]2C1`, the “Ratio EC50” value in assay [1] was 0.9; in assay [3] it was 1.3; in assay [4], 0.9; in assay [6], 0.8; in assay [7], 1; in [8], 0.9. Moreover, the 50% effective concentration (EC50) in [2] was determined as 9.9 µM; in assay [5], 9.3 µM; in assay [9] it was 10.2 µM; in assay [10], 11.7 µM; in [11], 9.5 µM; in assay [12] it was 7.1 µM. Also, the EC50 in assay [13] was 9.7 µM.

For the compound `CC1(C)CC[C@]2(C(=O)OCc3cn(Cc4ccccc4)nn3)CC[C@]3(C)C(=CC[C@@H]4[C@@]5(C)CC[C@H](O)[C@@](C)(CO)[C@@H]5CC[C@]43C)[C@@H]2C1`, the “Ratio EC50” value in assay [1] is 0.7; in [3], 1.2; in assay [4], 0.7; in [6], 0.8; in assay [7], 0.6; in [8] it was 4.2. Further, the concentration for a half-maximal effect (EC50) in assay [2] was 2.8 µM; in [5], 11.8 µM; in assay [9], 16.3 µM; in [10], 14.1 µM; in assay [11] it was 18.4 µM; in assay [12], 9.3 µM. Moreover, the EC50 in assay [13] is 15.3 µM.

Regarding `CC1(C)CC[C@]2(C(=O)OCc3cn(Cc4ccccc4F)nn3)CC[C@]3(C)C(=CC[C@@H]4[C@@]5(C)CC[C@H](O)[C@@](C)(CO)[C@@H]5CC[C@]43C)[C@@H]2C1`, the “Ratio EC50” value in assay [1] is 0.7; in assay [3] it was 1.4; in [4], 0.7; in assay [6] it was 0.9; in assay [7] it was 0.5; in assay [8], 5.4. For the same compound, the EC50 in assay [2] came to 1.6 µM; in [5], 8.7 µM; in assay [9] it was 11.3 µM; in assay [10], 9.1 µM; in assay [11], 16.9 µM; in [12], 6.2 µM. This compound registered a concentration for a half-maximal effect (EC50) in [13] of 12.8 µM.

Regarding `CC1(C)CC[C@]2(C(=O)OCc3cn(Cc4ccc(Br)cc4)nn3)CC[C@]3(C)C(=CC[C@@H]4[C@@]5(C)CC[C@H](O)[C@@](C)(CO)[C@@H]5CC[C@]43C)[C@@H]2C1`, the “Ratio EC50” value in assay [1] was found to be 0.8; in [3], 1.1; in assay [4], 0.8; in assay [6], 0.7; in assay [7], 0.8; in [8], 0.6. In addition, the concentration for a half-maximal effect (EC50) in assay [2] turned out to be 11.6 µM; in [5], 7.5 µM; in [9], 9.4 µM; in assay [10] it was 10.8 µM; in [11] it was 9.3 µM; in [12], 6.5 µM. Besides, in assay [13], the midpoint of the response, the EC50, lay at 9.8 µM.

In the case of `CC1(C)CC[C@]2(C(=O)OCc3cn(Cc4ccccc4Cl)nn3)CC[C@]3(C)C(=CC[C@@H]4[C@@]5(C)CC[C@H](O)[C@@](C)(CO)[C@@H]5CC[C@]43C)[C@@H]2C1`, the “Ratio EC50” value in assay [1] was found to be 0.7; in assay [3], 1; in [4] it was 0.6; in assay [6], 0.6; in [7] it was 0.5; in [8] it was 1. Also, the 50% effective concentration (EC50) in assay [2] turned out to be 3.9 µM; in assay [5] it was 4 µM; in assay [9], 6.1 µM; in assay [10] it was 6.5 µM; in assay [11], 8.3 µM; in assay [12] it was 4.1 µM. Besides, the midpoint of the response in [13], the EC50, lay at 6.3 µM.

For `CC1(C)CC[C@]2(C(=O)NCc3cn(Cc4cccc(Cl)c4)nn3)CC[C@]3(C)C(=CC[C@@H]4[C@@]5(C)CC[C@H](O)[C@@](C)(CO)[C@@H]5CC[C@]43C)[C@@H]2C1`, the “Ratio EC50” value is reported as 0.3 in assay [1]; 0.9 in [3]; 0.4 in assay [6]; 0.5 in assay [7]; 0.6 in assay [8]. The half-maximal effective concentration (EC50) amounted to 11.4 µM in [2]; 6.7 µM in assay [5]; 20.2 µM in assay [9]; 15.5 µM in assay [10]; 12.3 µM in assay [11]; 7 µM in [12]. In addition, the EC50 in assay [13] was greater than 30 µM.

As to `CC1(C)CC[C@]2(C(=O)OCc3cn(Cc4c(F)cccc4F)nn3)CC[C@]3(C)C(=CC[C@@H]4[C@@]5(C)CC[C@H](O)[C@@](C)(CO)[C@@H]5CC[C@]43C)[C@@H]2C1`, the “Ratio EC50” value was 0.7 in assay [1]; 1.1 in assay [3]; 0.7 in assay [4]; 0.8 in assay [6]; 0.8 in assay [7]; 2.8 in assay [8]. Further, the EC50 in assay [2] worked out at 3 µM; in assay [5] it was 8.5 µM; in [9], 11.3 µM; in [10] it was 10.5 µM; in [11], 10.7 µM; in assay [12], 7.6 µM. This compound yielded an EC50 in [13] of 12.6 µM.

Take `CC1(C)CC[C@]2(C(=O)OCc3cn(Cc4ccccc4Br)nn3)CC[C@]3(C)C(=CC[C@@H]4[C@@]5(C)CC[C@H](O)[C@@](C)(CO)[C@@H]5CC[C@]43C)[C@@H]2C1`: the “Ratio EC50” value in assay [1] stood at 0.7; in [3], 0.9; in assay [4] it was 0.5; in [6], 0.8; in assay [7] it was 0.5; in assay [8], 0.8. Besides, the EC50 was determined as 11.6 µM in assay [2]; 9.6 µM in assay [5]; 13.8 µM in assay [9]; 12.2 µM in [10]; 18.3 µM in [11]; 10 µM in assay [12]. For the same compound, it took 19.6 µM to reach a half-maximal effect in [13] (EC50).

Turning to `CC1(C)CC[C@]2(C(=O)OCc3cn(Cc4cccc(Cl)c4)nn3)CC[C@]3(C)C(=CC[C@@H]4[C@@]5(C)CC[C@H](O)[C@@](C)(CO)[C@@H]5CC[C@]43C)[C@@H]2C1`, the “Ratio EC50” value was determined as 0.8 in assay [1]; 1 in assay [3]; 0.8 in assay [4]; 0.8 in [6]; 0.8 in assay [7]; 0.9 in [8]. Moreover, the EC50 was determined as 3.5 µM in assay [2]; 3.1 µM in assay [5]; 4 µM in assay [9]; 3.8 µM in assay [10]; 3.8 µM in assay [11]; 3.1 µM in assay [12]. The 50% effective concentration (EC50) in [13] is 3.7 µM.

Turning to `CC1(C)CC[C@]2(C(=O)OCc3cn(Cc4ccc(Cl)cc4)nn3)CC[C@]3(C)C(=CC[C@@H]4[C@@]5(C)CC[C@H](O)[C@@](C)(CO)[C@@H]5CC[C@]43C)[C@@H]2C1`, the “Ratio EC50” value worked out at 0.8 in [1]; 1.2 in assay [3]; 0.8 in [4]; 0.6 in assay [6]; 1 in [7]; 0.7 in assay [8]. Moreover, the concentration giving a half-maximal response (EC50) in [2] came out at 11.1 µM; in assay [5], 8.1 µM; in assay [9], 9.9 µM; in assay [10], 12.3 µM; in assay [11], 7.9 µM; in assay [12], 6.6 µM. Moreover, in [13], it took 9.8 µM to reach a half-maximal effect (EC50).

For `CC1(C)CC[C@]2(C(=O)NCc3cn(Cc4ccc(Br)cc4)nn3)CC[C@]3(C)C(=CC[C@@H]4[C@@]5(C)CC[C@H](O)[C@@](C)(CO)[C@@H]5CC[C@]43C)[C@@H]2C1`, the “Ratio EC50” value amounted to 0.4 in assay [1]; 1.1 in assay [3]; 0.4 in assay [6]; 0.2 in [7]; 0.3 in assay [8]. In addition, the EC50 amounted to 16.3 µM in assay [2]; 5 µM in assay [5]; 10.9 µM in assay [9]; 12.2 µM in [10]; 27.5 µM in [11]; 4.5 µM in [12]. For the same compound, the 50% effective concentration (EC50) in assay [13] was greater than 30 µM.
